Assay results reported in ChEMBL document CHEMBL4028901, “Novel Antitubercular 6-Dialkylaminopyrimidine Carboxamides from Phenotypic Whole-Cell High Throughput Screening of a SoftFocus Library: Structure-Activity Relationship and Target Identification Studies” (J Med Chem, 2017).
≈ marks a conversion by molar mass, not a printed value.

Assays:
[1] = tested on: Mycobacterium tuberculosis; experiment: Antibacterial activity against Mycobacterium tuberculosis H37RvMA grown in 7H9/ADC medium measured 7 to 14 days post inoculation by broth microdilution method; assay type: functional
[2] = tested on: Mycobacterium tuberculosis; experiment: Antibacterial activity against Mycobacterium tuberculosis H37RvMA grown in GAST/Fe medium measured 7 to 14 days post inoculation by broth microdilution method; assay type: functional
In short: (§1)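 H37RvMa grown to OD600 0.6–0.7, diluted 1:100 in GAST/Fe. Compounds two-fold serially diluted from a top concentration of 640 μM, in duplicate. Incubated at 37 °C with humidification.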

[3] = tested on: Vero; experiment: Cytotoxicity against African green monkey Vero cells assessed as reduction in cell viability by MTT assay; assay type: cell-based; settings: Chlorocebus sabaeus
In short: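 MTT assay in Vero cells, samples in triplicate on one occasion. Stocks at 20 mg/mL in DMSO, diluted in complete medium as 10-fold serial dilutions over 6 concentrations. Emetine used as reference. IC50 derived by non-linear dose-response curve fitting.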

[4] = Kinetic solubility of the compound in pH 7.4 solution at 10 to 220 uM after 2 hrs by shake flask method; assay type: physicochemical; settings: for Kinetic_solubility: buffer, pH 7.4, 2 h, 220 µM; for solubility kinetic at 2 h: pH 7.4 solution, pH 7.4, read-out: Kinetic_solubility
[5] = tested on: Mycobacterium tuberculosis; experiment: Antibacterial activity against wild type Mycobacterium tuberculosis H37Rv grown in GAST/Fe medium measured on day 14 post inoculation by broth microdilution method; assay type: functional; settings: 336 h; in short: as §1

Compound | MIC99 [1] [µM] | MIC99 [2] [µM] | IC50 [3] [µM] | Kinetic_solubility [4] [µM] | MIC99 [5] [µM] | solubility kinetic at 2 h [4] [µM]
COc1ccc(NC(=O)c2cc(N(C)Cc3ccc(F)cc3)ncn2)cc1 | 5 (≈ 1.83 µg/mL) | 2.5 (≈ 0.916 µg/mL) | 60.5 | 62 |  | 
CN(Cc1ccc(Cl)cc1)c1cc(C(=O)Nc2ccccc2)ncn1 | 5 (≈ 1.76 µg/mL) | 2.3 (≈ 0.811 µg/mL) | 207 | < 5 |  | 
O=C(Nc1ccccc1)c1cc(N2CCc3ccccc3C2)ncn1 | > 160 | > 160 |  | < 5 |  | 
Cc1nc(C(=O)Nc2ccccc2)cc(N(C)Cc2ccc(Cl)cc2)n1 | > 160 | > 160 |  |  |  | 
CN1CCN(c2ccc(NC(=O)c3cc(N(C)Cc4ccc(F)cc4)ncn3)cn2)CC1 | > 50 | 19 (≈ 8.27 µg/mL) | 126 | 150 |  | 
COc1ccc(NC(=O)c2cc(N(C)Cc3ccc(Cl)cc3)nc(NC3CC3)n2)cc1 | > 50 | > 160 |  | 5 |  | 
CN(Cc1ccc(C(F)(F)F)cc1)c1cc(C(=O)Nc2ncn(C)n2)ncn1 | 50 (≈ 19.6 µg/mL) | 10 (≈ 3.91 µg/mL) | 28 | 173 |  | 
CN(Cc1ccc(F)cc1)c1cc(C(=O)Nc2ccon2)ncn1 | > 50 | 160 (≈ 52.4 µg/mL) |  |  |  | 
COCCOc1ccc(NC(=O)c2cc(N(C)Cc3ccc(F)cc3)ncn2)cc1 | 2.3 (≈ 0.944 µg/mL) | 1.56 (≈ 0.64 µg/mL) | 244 | < 5 |  | 
CN(Cc1ccc(F)cc1)c1cc(C(=O)Nc2ccccc2)ncn1 | 6.25 (≈ 2.1 µg/mL) | 1.56 (≈ 0.525 µg/mL) | 297 | < 5 | 10 (≈ 3.36 µg/mL) | 
CN(CC1CCCCC1)c1cc(C(=O)Nc2ccccc2)ncn1 | > 50 | 40 (≈ 13 µg/mL) | 178 |  |  | 
CN(Cc1ccc(F)cc1)c1nc(C(=O)Nc2ccccc2)cs1 | > 50 | > 50 | 279 |  |  | < 5
COc1ccc(NC(=O)c2ccnc(N(C)Cc3ccc(F)cc3)n2)cc1 | > 50 | > 50 | 273 |  |  | < 5
CN(Cc1ccc(F)cc1)c1cc(-c2nnc(-c3ccccc3)[nH]2)ncn1 | > 50 | 25 (≈ 9.01 µg/mL) | 277 | < 5 |  | 
CN1CCN(c2cccc(NC(=O)c3cc(N(C)Cc4ccc(F)cc4)ncn3)c2)CC1 | 37 (≈ 16.1 µg/mL) | 37 (≈ 16.1 µg/mL) | 118 | 74 |  | 
CN(Cc1ccccc1)c1cc(C(=O)N(C)c2ccccc2)ncn1 | > 160 |  |  |  |  | 
CN(Cc1ccccc1Cl)c1cc(C(=O)Nc2ccccc2)ncn1 | > 160 |  |  | < 5 |  | 
CN(Cc1cccc(Cl)c1)c1cc(C(=O)Nc2ccccc2)ncn1 | 20 (≈ 7.06 µg/mL) | 10 (≈ 3.53 µg/mL) |  | < 5 |  | 
O=C(Nc1ccccc1)c1cc(NCc2ccccc2)ncn1 | > 160 |  |  | < 5 |  | 
CN(Cc1ccc(F)cc1)c1ccnc(C(=O)Nc2ccccc2)c1 |  | 10 (≈ 3.35 µg/mL) | 298 |  |  | < 5
CN(Cc1ccccc1)c1cc(C(=O)Nc2ccccc2)ncn1 | 20 (≈ 6.37 µg/mL) | 10 (≈ 3.18 µg/mL) | 314 | < 5 |  | 
CC(=O)N1CCN(c2ccc(NC(=O)c3cc(N(C)Cc4ccc(C(F)(F)F)nc4)ncn3)cc2)CC1 | 4.7 (≈ 2.41 µg/mL) | 2.3 (≈ 1.18 µg/mL) | > 50 |  |  | < 5
CN(Cc1ccc(F)cc1)c1cc(C(=O)Nc2ccc(N3CCOCC3)cc2)ncn1 | 0.78 (≈ 0.329 µg/mL) | 0.6 (≈ 0.253 µg/mL) | 237 | < 5 |  | 

Compound | MIC99 [1] [µM] | MIC99 [2] [µM] | IC50 [3] [µM] | Kinetic_solubility [4] [µM] | MIC99 [5] [µM] | solubility kinetic at 2 h [4] [µM]
CC(C)NC(=O)c1cc(N(C)Cc2ccc(C(F)(F)F)cc2)ncn1 | > 50 | > 160 | 217 | 13 |  | 
CN(c1ccccc1)c1cc(C(=O)Nc2ccccc2)ncn1 | > 160 |  |  | < 5 |  | 
Cc1csc(NC(=O)c2cc(N(C)Cc3ccc(F)cc3)ncn2)n1 | 37 (≈ 13.2 µg/mL) | 5 (≈ 1.79 µg/mL) |  | < 5 |  | 
CN(Cc1ccc(Cl)cc1)c1cc(C(=O)Nc2ccncc2)ncn1 |  | 10 (≈ 3.54 µg/mL) | 282 | < 5 |  | 
Cc1c(C(=O)Nc2ccc(F)cc2)ncnc1N(C)Cc1ccc(F)cc1 | > 50 | 37 (≈ 13.6 µg/mL) | 271 |  |  | < 5
O=C(Nc1ccccc1)c1cc(OCc2ccccc2)ncn1 | > 160 |  |  |  |  | 
CN(Cc1ccc(F)cc1)c1cc(C(=O)Nc2ccccc2)cnn1 | > 50 | > 50 | 279 | 40 |  | 
CN(Cc1ccc(F)cc1)c1cc(C(Nc2ccc(F)cc2)C(F)(F)F)ncn1 (stereo not given) | 37 (≈ 15.1 µg/mL) | 19 (≈ 7.76 µg/mL) | 41.7 | < 5 |  | 
COc1ccc(NC(=O)c2cc(N(C)Cc3ccc(Cl)cc3)nc(N)n2)cc1 | > 50 | > 160 |  |  |  | < 5
CN(Cc1ccc(F)cc1)c1cc(C(=O)Nc2ccn(C)n2)ncn1 | > 50 | 40 (≈ 13.6 µg/mL) |  | 90 |  | 
CN(C)CCOc1ccc(NC(=O)c2cc(N(C)Cc3ccc(F)cc3)ncn2)cc1 | 25 (≈ 10.6 µg/mL) | 12.5 (≈ 5.29 µg/mL) |  | 155 |  | 
CN(Cc1ccccn1)c1cc(C(=O)Nc2ccccc2)ncn1 | > 160 |  |  |  |  | 
CCN(Cc1ccc(Cl)cc1)c1cc(C(=O)Nc2ccccc2)ncn1 | > 50 | 40 (≈ 14.7 µg/mL) | 272 | 5 |  | 
COc1ccc(NC(=O)c2cc(N(C)Cc3cccc(F)c3)ncn2)cc1 | 37 (≈ 13.6 µg/mL) | 5 (≈ 1.83 µg/mL) | 272 |  | 2.5 to 5 (≈ 0.916 to 1.83 µg/mL) | 
O=C(Nc1ccccc1)c1ccc(=O)n(Cc2ccc(F)cc2)c1 | > 50 | > 50 | 310 | 170 |  | 
CN(CCc1ccccc1)c1cc(C(=O)Nc2ccccc2)ncn1 | 80 (≈ 26.6 µg/mL) |  |  | < 5 |  | 
CN(Cc1ccc(F)cc1)c1cncc(C(=O)Nc2ccc(F)cc2)n1 | > 50 | > 50 | 282 |  |  | < 5
CN1CCN(c2ccc(NC(=O)c3cc(N(C)Cc4ccc(C(F)(F)F)nc4)ncn3)cc2)CC1 | 12.5 (≈ 6.07 µg/mL) | 12.5 (≈ 6.07 µg/mL) | 45.2 | 165 |  | 
CN(Cc1ccc(F)cc1)c1cc(NC(=O)c2ccccc2)ncn1 |  | > 160 |  | 5 |  | 
CN(Cc1ccc(C#N)cc1)c1cc(C(=O)Nc2ccccc2)ncn1 | > 50 | 20 (≈ 6.87 µg/mL) |  |  |  | < 5
CN(Cc1ccc(C(F)(F)F)nc1)c1cc(C(=O)Nc2ccc(N3CCOCC3)cn2)ncn1 | 3.13 (≈ 1.48 µg/mL) | 2.3 (≈ 1.09 µg/mL) | 211 | < 5 |  | 
NNC(=O)c1ccncc1 [ISONIAZID] |  |  |  |  | 0.18 (≈ 0.0247 µg/mL) | 
C[C@H]1COc2c(N3CCN(C)CC3)c(F)cc3c(=O)c(C(=O)O)cn1c23 [LEVOFLOXACIN] |  |  |  |  | 0.64 (≈ 0.231 µg/mL) | 
